# SUMO Mot1 rescue – inhibitors of SUMOylation pathway: yeast Mot1-301 growth rescue. growth rescue, % at 18.8 µM. S. cerevisiae Mot1-301 growth rescue, ATP luminescence, 38.5C; percent above DMSO median, 100 means doubled. 320,000 compounds, 1% hits. AID 2716;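 active means every valid replicate shows activation above 250% relative to neutral control wells; inactive means the rest, any valid replicate at or below 250%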;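 further: OY570 slx delta 5 strain wells were the positive control but not used for scaling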
# NALP3 yeast inh – NALP3 inhibition in yeast. Yeast reconstituted NLRP3/ASC/caspase-1, beta-gal luminescence, 24 h. AID 2825. inhibition, % at 10 µM. 330,000 compounds, 0.39% hits;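 active means inhibition of 50% or more; inactive means inhibition below 50%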;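 further: plate controls were induced DMSO wells for no effect and uninduced yeast grown without galactose for full effect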
# PolyA inh – yeast polyadenylation inhibition; 300,000 compounds, 0.02% hits; AID 1875; activity score, % at 12 µM; S. cerevisiae SKY197-pL101 polyadenylation reporter, beta-gal luminescence; efflux-impaired pdr1/pdr3 knockout yeast; score 100 = 6 SD above DMSO;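 active means lowest replicate activity score at least 50, where 100 means six control SD above control mean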;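 further: yeast exposed to compound for 9 h at 30 °C; higher score means more reporter readthrough which indicates perturbed polyadenylation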
# IMP-1 inh – blocks Pseudomonas aeruginosa IMP-1 metallo-beta-lactamase. purified IMP-1, nitrocefin hydrolysis, epi-absorbance fluorescence. inhibition, % at 5.6 µM. 290,000 compounds, 0.45% hits;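 active means inhibition above the mean plus 3 SD of all compounds in the same screening run, cut at about 4.5% in these data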;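 further: 0% = IMP-1 with DMSO and 100% = DMSO wells lacking enzyme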
#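 System: purified IMP-1; amount: IMP-1 0.2 nM before substrate addition; compound: single dose, 5.6 µM; times: 25 °C, 15 min preincubation, 25 min reaction; signal: Epi-absorbance via hydrolysed-nitrocefin quenching of white-plate fluorescence, 480/530 nm, EDTA stop; benchmarks: DMSO with and without IMP-1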
# VIM-2 inhibitor – blocks Pseudomonas aeruginosa VIM-2 metallo-beta-lactamase. purified VIM-2, nitrocefin hydrolysis, epi-absorbance fluorescence. 290,000 compounds, 0.89% hits. inhibition, % at 5.6 µM. AID 1527;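 active means inhibition above the mean of all tested compounds plus 3 SD, cutoff set per screening run, cut at about 7.5% in these data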;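 further: red hydrolysis product quenches plate fluorescence so inhibitors raise well fluorescence; 0% = enzyme with DMSO and 100% = DMSO without enzyme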
# NALP1 inh – inhibitors of NALP1 inflammasome in yeast; S. cerevisiae NALP1/ASC/caspase-1 growth, X-gal OD620, 72 h; inhibition, % at 10 µM; 280,000 compounds, 0.61% hits; AID 2071; in the data active means inhibition mostly above about 24%, no sharp cut-off; inactive means mostly below about 32%
# NALP3 confirm – confirmation of NALP3 inhibitors in yeast; shares compounds with NALP3 yeast inh; yeast expressing human NALP3, luminescence; inhibition, % at 10 µM; 1,300 compounds, 81% hits; AID 435006; in the data active means inhibition above about 48%
# Casp1-ASC yeast – active in yeast caspase-1-ASC counter-screen for NALP3 inhibitors | shares compounds with NALP3 yeast inh | yeast expressing Caspase-1-ASC, luminescence counter screen | inhibition, % at 10 µM | 1,000 compounds, 66% hits
# NALP3 yeast rt – yeast NALP3 inhibition, confirmed on retest; inhibition, % at 10 µM; 1,000 compounds, 53% hits; shares compounds with NALP3 yeast inh; yeast expressing human NALP3, luminescence read-out
# The depositor's hits bear a star; ? = inconclusive; . = not tested or not shown. Sampled rows, rich in hits. Any-hit rate of the full collection: about 2.9%. Unless noted, no stated cut-off is given here; in the data, active means inhibition above about 50%; inactive means the rest.
SMILES,SUMO Mot1 rescue,NALP3 yeast inh,PolyA inh,IMP-1 inh,VIM-2 inhibitor,NALP1 inh,NALP3 confirm,Casp1-ASC yeast,NALP3 yeast rt
O=C(NC(=S)Nc1ccccc1F)C1CCCCC1,-2.1,51.7*,-23.9,-1.1,-3.0,19.8,72.1*,72.1*,63.2*
Cc1ccc(C)c(COC(=O)CCN=C2NS(=O)(=O)c3ccccc32)c1,-19.0,14.8,-10.4,.,.,.,.,.,.
COc1ccc(-c2oc3ccc(-c4cc(OC)c(OC)c(OC)c4)cc3c2C#Cc2ccsc2)cc1,-6.0,25.4,-13.4,-3.5,-2.2,1.9,.,.,.
CCOC(=O)C1=C(C)Nc2[nH]c(=O)[nH]c(=O)c2C1c1cccs1 (stereo unspecified),-1.4,1.3,-14.0,-3.7,-0.2,15.9,.,.,.
CN1CCN(c2oc(COc3ccc(-c4ccccc4)cc3)nc2C#N)CC1,562.5*,59.6*,-17.8,2.5,5.1,33.4,50.2*,75.8*,64.5*
Cc1cccc(NC(=O)c2cnc3ccccn3c2=O)c1,.,50.7*,.,-1.0,-1.3,.,77.2*,.,.
CC(C)(C)C1CCC(=NOC(=O)c2ccc(F)cc2)CC1 (stereo unspecified),281.7,58.6*,-99.6,-5.5,-4.7,-21.9,78.7*,53.8*,41.9
Cc1ccc2cc3cc(C(=O)N4CC(C)CC(C)C4)oc3nc2c1 (stereo unspecified),3.6,-6.7,-2.2,-4.6,-3.1,-29.8,.,.,.
Cn1c(=O)c2c(SCc3cccnc3)nc(CC(C)(C)C)nc2n(C)c1=O,-13.6,7.1,7.7,-0.9,2.3,-20.8,.,.,.
Cc1ccc2c(c1)c1c(n2C)C(=O)CCC1,76.4,54.4*,-1.3,-1.4,-2.5,7.1,56.0*,63.2*,52.1*
O=C1CC(N(CCc2ccccc2)C(=S)Nc2ccccc2)C(=O)N1c1ccccc1 (stereo unspecified),-16.3,10.6,2.3,-2.4,-1.2,36.9,.,.,.
CSC1=C(C#N)C(=O)NC(c2ccc(Cl)cc2)S1 (stereo unspecified),7.8,5.9,1.0,-3.3,-3.2,.,.,.,.
Cc1c(C(=O)O)cccc1-c1ccc(/C=N/n2cnnc2)o1,8.0,7.1,8.7,-3.4,-1.5,-1.7,.,.,.
COC(=O)C(C)Oc1ccc(Cl)c(CN2OCC(C)(C)C2=O)c1 (stereo unspecified),-2.3,13.1,0.6,.,.,.,.,.,.
Cc1cc(N2CCC(C)CC2)nc(-c2ccccc2O)n1,5.6,-0.8,9.7,0.0,1.3,29.6,.,.,.
CC1CCc2c(C(=O)Nc3ccc(N4CCOCC4)cc3)csc2C1 (stereo unspecified),2.1,68.6*,-10.4,-1.5,-0.7,27.2*,53.2*,63.6*,52.5*
NC(=S)N/N=C\c1c(OCc2ccccc2Cl)ccc2ccccc12,-12.5,19.2,-14.3,-2.8,-5.0,-3.8,.,.,.
NCCNC(=O)c1c(O)c2cccc3c2n(c1=O)CCC3,16.0,61.0*,5.1,0.1,11.7*,35.3*,75.1*,51.5*,46.1
Cc1ccc(-n2nnc(-c3nccs3)n2)cc1,-12.7,37.0,-5.4,-2.0,-0.7,10.6,.,.,.
Clc1ccc(/C=C/c2nc3ccccc3[nH]2)cc1,92.0,54.0*,-17.1,-2.1,-4.1,-8.3,76.8*,54.1*,71.0*
Cc1ccccc1CNC(=O)C(=O)NCCC1CCCCN1S(=O)(=O)c1ccccc1 (stereo unspecified),185.7,11.8,9.0,.,.,.,.,.,.
Fc1ccccc1CSc1nnc(-c2cnccn2)n1Cc1ccco1,-15.4,-133.3,-21.7,-1.5,-1.3,-13.2,-33.4,.,.
COc1cccc(/C=C2/Sc3ccc(C(=O)NCCN4CCCCCC4)cc3NC2=O)c1,-10.5,14.9,9.8,-0.6,6.1,17.6,.,.,.
CCc1noc(C)c1C(=O)Nc1nc(-c2ccc(OC)cc2OC)cs1,2.9,29.0,-15.4,.,.,.,.,.,.
Cc1ccccc1OCCn1c(=S)[nH]c2ccccc21,0.8,53.1*,-19.9,-3.3,-3.2,11.3,78.9*,66.7*,41.9
SMILES,SUMO Mot1 rescue,NALP3 yeast inh,PolyA inh,IMP-1 inh,VIM-2 inhibitor,NALP1 inh,NALP3 confirm,Casp1-ASC yeast,NALP3 yeast rt
COc1ccccc1N1CCN(c2nccc(C)n2)CC1,13.0,51.4*,-8.1,-2.0,-2.2,9.4,62.6*,51.7*,39.5
CCOC(=O)c1cc(S(=O)(=O)N2CCC(C)CC2)cn1C,43.9,-1.0,-0.7,-1.8,-1.3,14.3,.,.,.
Cc1nc2sc(C(c3cccc(F)c3)N3CCC(O)CC3)c(O)n2n1 (stereo unspecified),-13.4,-0.6,3.1,-3.1,-4.1,7.3,.,.,.
Cc1ccc(-c2nc3ccccc3[nH]2)cc1NC(=O)c1ccc2c(c1)OCO2,-7.0,59.8*,-27.8,-2.5,-0.2,5.3,59.3*,55.8*,59.0*
COc1ccc(Cc2nnc(NC(=O)c3ccccc3)s2)cc1OC,163.8,23.3,-9.5,-4.4,-1.9,7.0,.,.,.
CCCCCCCCCCS(=O)(=O)N/N=C/c1ccc(O)cc1,12.2,50.3*,9.8,-1.3,-0.7,17.6,69.8*,44.2,46.6
CCOC(=O)C(C(=O)OCC)C(C[N+](=O)[O-])c1ccccc1 (stereo unspecified),-0.8,11.5,-5.0,-2.4,-2.7,-6.8,.,.,.
Cc1nnsc1C(=O)NNS(=O)(=O)c1cc(C(F)(F)F)cc(C(F)(F)F)c1,13.7,-4.2,16.0,-1.8,-4.3,18.6,.,.,.
Cc1ccc(OCC(=O)N2CCCCC2C)c([N+](=O)[O-])n1 (stereo unspecified),180.0,9.9,.,.,.,.,.,.,.
Cc1c2ccccc2c(C)c2c1ccc1ccccc12,178.5,65.2*,.,.,.,.,61.9*,.,.
NC(=O)c1ccccc1N/C=C/C(=O)c1ccc(F)cc1,.,11.1,-2.4,1.3,1.0,6.3,.,.,.
COc1ccc(-c2cc(C(=O)NC(C)c3ccccn3)c3ccccc3n2)cc1OC (stereo unspecified),-8.3,-7.4,.,.,.,.,.,.,.
COc1ccc(Nc2c(C)cccc2C)cc1,22.5,-105.3,-13.3,-0.6,-3.5,-46.5,-12.0,.,.
Cn1nc(-c2ccccc2)c(C(=O)Nc2ccc(Cl)cc2)c1Cl,-26.1,81.3*,-5.5,-1.6,-0.2,13.1,86.2*,54.7*,30.8
Cc1noc(C)c1COC(=O)c1csc2c1CCCC2,.,29.3,.,.,.,.,.,.,.
O=[N+]([O-])c1cccnc1S(=O)(=O)c1ccccc1,102.0,57.7*,-17.8,-3.4,-5.9,25.1,63.1*,50.3*,38.8
CCCC1CCC(c2ccc(OCC)cc2)=CC1=O (stereo unspecified),23.2,51.7*,-1.1,-2.5,-0.8,21.4,62.2*,40.2,49.5
Cc1[nH]cnc1CSCCN,1.9,57.6*,-28.5,-1.6,-1.7,-3.6,69.4*,53.6*,65.2*
COc1c[nH]n(C2CCCCC2)c(=O)c1=O,157.7,57.0*,?,-0.3,-2.2,18.1,77.4*,59.4*,67.0*

# Screens (PubChem BioAssay)
